ChEMBL document CHEMBL1208708, “Piperidinyl-nicotinamides as potent and selective somatostatin receptor subtype 5 antagonists” (Bioorg Med Chem Lett, 2010)
In brackets after ≈: the same amount, converted by molar mass. Activity calls are given as the source filed them. No cut-off for these calls is given here.

Columns and labels:
[1] = target: T1, Somatostatin receptor type 5 (Homo sapiens, UniProt P35346); experiment: Displacement of radio labeled 11 Tyr SST14 from human SST5 receptor expressed in CHO cells; assay type: cell-based
Procedure, shortened: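 Membranes from SST5-expressing cells, made by sonication, incubated with radiolabeled 11Tyr SST-14 and varying test compound; non-specific binding defined with unlabeled SST-14. Incubation stopped by glass-fiber filtration, bound radioactivity counted; IC50 and Ki derived.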

Homo sapiens = species: Homo sapiens; experiment: Selectivity ratio of human SST1 receptor to human SST5 receptor
[2] = target: Histamine H1 receptor (Homo sapiens) (UniProt P35367); experiment: Inhibition of human histamine H1 receptor ar 3 uM
[3] = Solubility of the compound in 50 mM phosphate buffer at pH 6.5 by lyophilisation solubility assay; assay type: physicochemical
Procedure, shortened: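 Compound taken from DMSO stock solution, lyophilized, then dissolved in 50 mM phosphate buffer at pH 6.5; dissolved amount read spectrophotometrically.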

[4] = Membrane permeability of the compound by PAMPA; assay type: ADME; settings: read-out: permeability
[5] = Octanol-TAPSO distribution coefficient, log D of the compound at pH 7.4 by spectrophotometric analysis; assay type: physicochemical; settings: octanol/TAPSO buffer
Procedure, shortened: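 Octanol/50 mM TAPSO buffer at pH 7.4 containing 5% (v/v) DMSO; partitioning read spectrophotometrically.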

[6] = Dissociation constant, pKa of the compound by spectrophotometric analysis; assay type: physicochemical
Procedure, shortened: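 Measured spectrophotometrically in SGA buffer with 10% (v/v) methanol, ionic strength 150 mM; value refers to the piperidine nitrogen.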

[7] = target: T1, Somatostatin receptor type 5; experiment: Antagonist activity at human SST5 receptor expressed in CHO cells assessed as inhibition of forskolin-induced cAMP accumulation by FRET assay; assay type: functional, cell-based
[8] = target: Somatostatin receptor type 2 (Homo sapiens) (UniProt P30874); experiment: Antagonist activity at human SST2 receptor expressed in CHO cells assessed as inhibition of forskolin-induced cAMP accumulation by FRET assay; assay type: functional, cell-based
[9] = target: Somatostatin receptor type 3 (Homo sapiens) (UniProt P32745); experiment: Antagonist activity at human SST3 receptor expressed in CHO cells assessed as inhibition of forskolin-induced cAMP accumulation by FRET assay; assay type: functional, cell-based
[10] = target: Somatostatin receptor type 4 (Homo sapiens) (UniProt P31391); experiment: Antagonist activity at human SST4 receptor expressed in CHO cells assessed as inhibition of forskolin-induced cAMP accumulation by FRET assay; assay type: functional, cell-based
Sequence of Somatostatin receptor type 4 (Homo sapiens) (P31391 whole entry): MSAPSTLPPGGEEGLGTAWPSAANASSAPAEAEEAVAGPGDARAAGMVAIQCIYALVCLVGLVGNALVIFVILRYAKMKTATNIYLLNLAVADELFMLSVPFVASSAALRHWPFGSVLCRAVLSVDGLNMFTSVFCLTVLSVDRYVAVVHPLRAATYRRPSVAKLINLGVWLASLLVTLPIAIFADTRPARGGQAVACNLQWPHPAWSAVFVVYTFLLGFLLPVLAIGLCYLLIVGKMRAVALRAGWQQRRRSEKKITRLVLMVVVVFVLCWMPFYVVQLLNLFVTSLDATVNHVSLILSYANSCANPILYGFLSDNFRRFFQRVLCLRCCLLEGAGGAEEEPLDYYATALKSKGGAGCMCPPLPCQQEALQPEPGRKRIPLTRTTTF

T1 sequence (P35346 whole entry): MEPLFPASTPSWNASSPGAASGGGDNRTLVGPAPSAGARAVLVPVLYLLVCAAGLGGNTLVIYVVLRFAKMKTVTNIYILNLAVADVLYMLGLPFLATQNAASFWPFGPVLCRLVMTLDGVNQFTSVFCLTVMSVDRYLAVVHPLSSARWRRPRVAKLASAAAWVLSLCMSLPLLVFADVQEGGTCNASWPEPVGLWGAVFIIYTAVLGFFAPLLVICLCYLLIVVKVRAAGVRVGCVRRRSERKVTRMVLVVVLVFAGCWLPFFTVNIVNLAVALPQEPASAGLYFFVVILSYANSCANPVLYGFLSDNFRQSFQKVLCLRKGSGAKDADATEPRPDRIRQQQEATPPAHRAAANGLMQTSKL
Sequence of Histamine H1 receptor (Homo sapiens) (P35367 whole entry): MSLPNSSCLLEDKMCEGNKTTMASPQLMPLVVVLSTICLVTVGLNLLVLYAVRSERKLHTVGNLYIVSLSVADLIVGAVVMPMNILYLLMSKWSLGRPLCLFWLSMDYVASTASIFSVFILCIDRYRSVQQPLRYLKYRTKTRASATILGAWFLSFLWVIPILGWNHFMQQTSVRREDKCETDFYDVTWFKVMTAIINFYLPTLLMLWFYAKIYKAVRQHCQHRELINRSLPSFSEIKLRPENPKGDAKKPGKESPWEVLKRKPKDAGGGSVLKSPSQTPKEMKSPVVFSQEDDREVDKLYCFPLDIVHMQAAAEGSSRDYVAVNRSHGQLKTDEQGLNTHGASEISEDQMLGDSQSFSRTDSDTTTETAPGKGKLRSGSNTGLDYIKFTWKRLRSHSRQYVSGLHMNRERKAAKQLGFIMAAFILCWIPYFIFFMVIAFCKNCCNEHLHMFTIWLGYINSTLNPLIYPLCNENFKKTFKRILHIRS
Sequence of Somatostatin receptor type 2 (Homo sapiens) (P30874 whole entry): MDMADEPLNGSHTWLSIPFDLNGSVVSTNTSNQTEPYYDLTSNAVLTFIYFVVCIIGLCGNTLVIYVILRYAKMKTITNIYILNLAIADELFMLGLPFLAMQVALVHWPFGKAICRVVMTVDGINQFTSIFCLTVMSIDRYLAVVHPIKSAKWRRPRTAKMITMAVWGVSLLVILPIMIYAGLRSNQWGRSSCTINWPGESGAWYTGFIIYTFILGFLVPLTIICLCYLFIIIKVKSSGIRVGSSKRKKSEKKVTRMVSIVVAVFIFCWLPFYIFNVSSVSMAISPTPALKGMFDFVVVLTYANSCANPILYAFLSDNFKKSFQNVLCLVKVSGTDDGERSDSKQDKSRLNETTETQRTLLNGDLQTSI
Sequence of Somatostatin receptor type 3 (Homo sapiens) (P32745 whole entry): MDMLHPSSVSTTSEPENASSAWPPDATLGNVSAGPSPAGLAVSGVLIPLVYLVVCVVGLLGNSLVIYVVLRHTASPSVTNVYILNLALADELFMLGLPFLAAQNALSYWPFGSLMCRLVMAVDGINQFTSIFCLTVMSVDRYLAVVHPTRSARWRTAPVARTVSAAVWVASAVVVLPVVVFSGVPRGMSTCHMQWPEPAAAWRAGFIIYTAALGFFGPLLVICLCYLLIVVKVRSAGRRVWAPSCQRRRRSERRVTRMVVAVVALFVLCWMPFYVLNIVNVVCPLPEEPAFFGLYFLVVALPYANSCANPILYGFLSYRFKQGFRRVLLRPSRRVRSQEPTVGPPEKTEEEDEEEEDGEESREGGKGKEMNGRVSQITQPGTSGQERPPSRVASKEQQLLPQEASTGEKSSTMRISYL

| SMILES | Ki [1] | Selectivity ratio (Homo sapiens) | inhibition [2] | solubility [3] | Papp [4] | logD [5] | pKa [6] | EC50 [7] | Activity [8] | Activity [9] | Activity [10] |
| --- | --- | --- | --- | --- | --- | --- | --- | --- | --- | --- | --- |
| CCOc1cc(CN2CCC(NC(=O)c3cncc(C)c3)CC2)cc(OCC)c1F | 25 nM | 180 | 25% | 443 µg/mL (≈ 1070 µM) | 3.48 ×10⁻⁶ cm/s | 2.9 | 7.7 | > 1000 nM |  |  |  |
| CCOc1cc(CN2CCCC(NC(=O)c3ccc(N)nc3)CC2)cc(F)c1F (racemic) | 436 nM |  |  |  |  |  |  | > 1000 nM | inactive | inactive | inactive |
| CCOc1cc(CN2CCCC(NC(=O)c3cncc(C)c3)CC2)cc(OCC)c1-c1ccc(F)cc1 (racemic) | 9.3 nM | 86 | 54% | 81 µg/mL (≈ 160 µM) | 1.56 ×10⁻⁶ cm/s | 3.31 | 8.34 | > 1000 nM |  |  |  |
| CCOc1cc(CN2CCC(NC(=O)c3ccc(NC)nc3)CC2)cc(OCC)c1-c1ccccc1 | 6.9 nM | 439 | 13% | 155 µg/mL (≈ 317 µM) | 2.07 ×10⁻⁶ cm/s | 3.13 | 7.9 | > 1000 nM |  |  |  |
| CCOc1cc(CN2CCC(NC(=O)c3cncc(C)c3)CC2)ccc1Cl | 15 nM | 335 |  | 172 µg/mL (≈ 443 µM) | 1.93 ×10⁻⁶ cm/s | 3.05 | 7.63 |  |  |  |  |
| CCOc1cc(CN2CCC(NC(=O)c3ccc(NC(C)C)nc3)CC2)cc(OCC)c1F | 6.3 nM | 141 | 35% | > 520 µg/mL | 2.41 ×10⁻⁶ cm/s | 3.39 | 7.84 | > 1000 nM |  |  |  |
| CCOc1cc(CN2CCC[C@H](NC(=O)c3cncc(C)c3)CC2)ccc1Cl | 637 nM |  |  |  |  |  |  |  |  |  |  |
| CCOc1cc(CN2CCC(NC(=O)c3cncc(C)c3)CC2)ccc1C | 21 nM | > 500 | 81% | > 433 µg/mL | 2.94 ×10⁻⁶ cm/s | 3.03 | 8.08 |  |  |  |  |
| CCOc1cc(CN2CCC(NC(=O)c3ccc(Cl)nc3)CC2)cc(OCC)c1-c1ccc(F)cc1 | 7.9 nM | 54 | 7.1% | 76 µg/mL (≈ 148 µM) |  | 3.55 | 7.8 | > 1000 nM |  |  |  |
| CCOc1cc(CN2CCC(NC(=O)c3cncc(C)c3)CC2)cc(OCC)c1-c1ccc(F)cc1 | 4.4 nM | 59 | 5.9% | 94 µg/mL (≈ 191 µM) | 0.46 ×10⁻⁶ cm/s | 4.01 | 7.69 | > 1000 nM |  |  |  |
| CCOc1cc(CN2CCC(NC(=O)c3cncc(C)c3)CC2)ccc1-c1ccc(C(F)(F)F)cc1 | 11 nM | 89 | 48% | < 1 µg/mL | 0.03 ×10⁻⁶ cm/s | > 4 | 7.96 |  |  |  |  |
| CCOc1cc(CN2CCC(NC(=O)c3ccc(NC)nc3)CC2)cc(OCC)c1F | 18 nM | > 500 | 55% | 330 µg/mL (≈ 767 µM) | 2.98 ×10⁻⁶ cm/s | 2.66 | 7.83 | > 1000 nM |  |  |  |
| CCOc1cc(CN2CCC[C@@H](NC(=O)c3cncc(C)c3)CC2)ccc1C | 22 nM | 256 | 97% |  |  |  |  |  |  |  |  |
| CCOc1cc(CN2CCC(NC(=O)c3ccc(NC)nc3)CC2)cc(OCC)c1-c1ccc(F)cc1 | 2.5 nM | 211 | 11% | 153 µg/mL (≈ 302 µM) | 1.23 ×10⁻⁶ cm/s | 3.83 | 7.86 | > 1000 nM |  |  |  |
| CCOc1cc(CN2CC(NC(=O)c3cncc(C)c3)C2)cc(OCC)c1F | > 1000 nM |  |  | > 499 µg/mL | 1.93 ×10⁻⁶ cm/s | 2.44 | 7.19 |  |  |  |  |
| CCOc1cc(CN2CCC[C@@H](NC(=O)c3cncc(C)c3)CC2)ccc1Cl | 18 nM | 175 | 98% |  |  |  |  |  |  |  |  |
| CCOc1cc(CN2CCC(NC(=O)c3ccc(N)nc3)CC2)cc(OCC)c1-c1ccc(F)cc1 | 7.1 nM | 407 | 4.7% | 123 µg/mL (≈ 250 µM) | 1.39 ×10⁻⁶ cm/s | 3.15 | 7.86 | > 1000 nM |  |  |  |
| CCOc1cc(CN2CCC(NC(=O)c3ccc(N)nc3)CC2)ccc1C | 19 nM | > 500 | 85% | 375 µg/mL (≈ 1020 µM) | 2.4 ×10⁻⁶ cm/s | 2.24 | 8.27 | > 1000 nM |  |  |  |
| CCOc1cc(CN2CCC[C@@H](NC(=O)c3cncc(C)c3)CC2)cc(OCC)c1F | 22 nM | 253 | 58% |  |  |  |  |  |  |  |  |
| CCOc1cc(CN2CCC(NC(=O)c3ccc(N)nc3)CC2)cc(OCc2ccccc2)c1-c1ccc(F)cc1 | 6.7 nM | 660 | -1.2% | 5 µg/mL (≈ 9.01 µM) | 0.14 ×10⁻⁶ cm/s | 3.94 | 7.66 | > 1000 nM | inactive | inactive | inactive |
| CCOc1cc(CN2CCC(NC(=O)c3cncc(C)c3)CC2)cc(OCC)c1-c1ccccc1 | 5.4 nM | 224 | -1.2% | 152 µg/mL (≈ 321 µM) | 0.64 ×10⁻⁶ cm/s | 3.73 | 7.74 | > 1000 nM |  |  |  |
| CCOc1cc(CN2CCC(NC(=O)c3cncc(C)c3)CC2)cc(OCC)c1Cl | 4.4 nM |  |  | 216 µg/mL (≈ 500 µM) | 3.82 ×10⁻⁶ cm/s | 3.43 | 7.46 | > 1000 nM |  |  |  |
| CCOc1cc(CN2CCC(NC(=O)c3cncc(C)c3)CC2)cc(OCC)c1C | 4 nM |  |  | 106 µg/mL (≈ 258 µM) | 2.36 ×10⁻⁶ cm/s | 3.61 | 7.92 |  |  |  |  |
| CCOc1cc(CN2CCC(NC(=O)c3cncc(C)c3)CC2)cc(OCC)c1-c1ccc(OC(F)(F)F)cc1 | 2.4 nM | 743 | 12% | < 1 µg/mL |  | > 4 |  | > 1000 nM |  |  |  |
| CCOc1cc(CN2CCC(NC(=O)c3cncc(C)c3)CC2)cc(OCC)c1-n1ccnc1 | 11 nM | 213 | 33% | 473 µg/mL (≈ 1020 µM) | 3.17 ×10⁻⁶ cm/s | 2.61 | 7.34 | > 1000 nM |  |  |  |
| CCOc1cc(CN2CCC(NC(=O)c3cncc(C)c3)CC2)ccc1-c1ccc(F)cc1 | 4.9 nM | 84 | 89% | 101 µg/mL (≈ 226 µM) | 1.32 ×10⁻⁶ cm/s | 4.1 | 7.87 | > 1000 nM |  |  |  |
